# How the values were obtained:
# [1] = tested on: RAW264.7; assay: Inhibition of LPS-induced nitric oxide production in mouse RAW264.7 cells; assay type: functional, cell-based
# Outline: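 Compounds were pre-added 30 min before LPS stimulation for 24 h. Supernatant was mixed 1:1 with Griess reagent (1% sulfanilamide, 0.1% naphthylethylenediamine dihydrochloride, 2% phosphoric acid) for 5 min at room temperature. Nitrite was read at OD 550 nm against a NaNO₂ standard curve. IC50 came from dose–inhibition curves, mean of four independent experiments.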
# [2] = Cytotoxicity against mouse RAW264.7 cells assessed as cell viability at 13.10 uM by MTT assay; assay type: cell-based; settings: read-out: Activity
# [3] = Selectivity for iNOS to nNOS
# [4] = Selectivity for iNOS to eNOS
# [5] = Cytotoxicity against mouse RAW264.7 cells assessed as cell viability at 3.78 uM by MTT assay; assay type: cell-based; settings: read-out: Activity
IC50 [1],Selectivity ratio [3],Selectivity ratio [4],Compound,viability at 13.1 µM [2],viability at 3.78 µM [5]
13.1 µM,,,COc1cc(OC)c(C(=O)/C=C/c2ccc3c(c2)OCO3)c(OC)c1,100%,
3.78 µM,200,5000,CC(=N)NCc1cccc(CN)c1 [1400W],,82%
